Data from ChEMBL document CHEMBL5649170, “Sustained microglial depletion with CSF1R inhibitor impairs parenchymal plaque development in an Alzheimer's disease model” (Nat Commun, 2019).
The source made the active and inactive calls. The rule behind the calls is not given here.

Experiments:
Mus musculus [1] = test: Antialzheimer activity in 5XFAD mouse assessed as number of S100bteta positive cells per FOV in somatosensory cortex at 1200 ppm administered as rodent chow for 10 to 24 weeks by immunolabelling based confocal microscopic analysis (reference value: 283 to 357); type: functional; conditions: route po, time 10-24 weeks
Mus musculus [2] = test: Antialzheimer activity in 5XFAD mouse assessed as time spent in closed arm at 1200 ppm administered as rodent chow for 10 to 24 weeks by Elevated plus maze test (reference value: 76.2 to 206.2 sec); type: functional; conditions: route po, time 10-24 weeks
[3] = Effect on Csf1r RPKM gene expression in 5XFAD mouse cortex at 1200 ppm administered as rodent chow starting from 1.5 months and measured after 7 months by RNA-Seq analysis (reference value: 26.750 to 37.128 RPKM); type: functional; conditions: route po, time 5.5 months, 4015 h
Misshapen-like kinase 1 = Misshapen-like kinase 1 (Homo sapiens, UniProt Q8N4C8); test: Inhibition of MINK1 (unknown origin)
[4] = Effect on Rnf217 gene expression in wildtype mouse hippocampus assessed as percent change in Reads Per kilo base per Million mapped reads at 1200 ppm administered as rodent chow starting from 1.5 months and measured after 7 months by RNA-Seq analysis (reference value: 92.169 to 103.245 %); type: functional; conditions: route po, time 5.5 months, 4015 h
Mus musculus [5] = test: Antialzheimer activity in 5XFAD mouse assessed as percent change in claudin-5 intensity of Thio-S negative retro spinal cortex at 1200 ppm administered as rodent chow starting from 1.5 months and measured after 4 months by immunolabeling analysis relative to control; type: functional; conditions: route po, time 2.5 months, 1825 h
[6] = Effect on ccl6 gene expression in 5XFAD mouse thalamus at 1200 ppm administered as rodent chow starting from 1.5 months and measured after 7 months by RNA-Seq analysis (reference value: 3.667 to 7.093 RPKM); type: functional; conditions: route po, time 5.5 months, 4015 h
Mus musculus [7] = test: Prevention of Apc gene downregulation in 5XFAD mouse hippocampus at 1200 ppm administered as rodent chow starting from 1.5 months and measured after 7 months by Nanostring analysis; type: functional, tissue-based; conditions: route po, time 5.5 months
SRSF protein kinase 2 = SRSF protein kinase 2 (Homo sapiens, UniProt P78362); test: Inhibition of SRPK2 (unknown origin)
[8] = biological target: Serine/threonine-protein kinase 4 (Homo sapiens, UniProt Q13043); test: Inhibition of STK4 (unknown origin)
[9] = biological target: MAP kinase-activated protein kinase 2 (Homo sapiens, UniProt P49137); test: Inhibition of MAPKAPK2 (unknown origin)
Mus musculus [10] = test: Prevention of Gls gene downregulation in 5XFAD mouse hippocampus at 1200 ppm administered as rodent chow starting from 1.5 months and measured after 7 months by Nanostring analysis; type: functional, tissue-based; conditions: route po, time 5.5 months
Angiopoietin-1 receptor = Angiopoietin-1 receptor (Homo sapiens, UniProt Q02763); test: Inhibition of TEK (unknown origin)
[11] = Effect on Chrm3 gene expression in wildtype mouse hippocampus assessed as percent change in Reads Per kilo base per Million mapped reads at 1200 ppm administered as rodent chow starting from 1.5 months and measured after 7 months by RNA-Seq analysis (reference value: 85.337 to 114.189 %); type: functional; conditions: route po, time 5.5 months, 4015 h
How it was run: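 WT and 5xFAD mice were treated with 1200 ppm PLX5622 chow or control chow from 1.5 to 7 months of age. Brains were microdissected into cortex, hippocampus and thalamus, and RNA was extracted from tissue powder. Whole-transcriptome RNA-Seq libraries were sequenced, with n = 4 per group per region (48 samples).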

Mus musculus [12] = test: Antialzheimer activity in 5XFAD mouse assessed as number of Iba positive cells per FOV in retro spinal cortex at 1200 ppm administered as rodent chow starting from 1.5 months and measured after 7 months (reference value: 473 to 792); type: functional; conditions: route po, time 5.5 months, 4015 h
[13] = Oral bioavailability in female rat at 45 mg/kg administered as single via gavage; type: ADME, organism-based; conditions: in vivo
[14] = Ratio of drug concentration in 5XFAD mouse brain to plasma at 1200 ppm administered as rodent chow for 180 days; type: ADME, cell-free; conditions: brain and plasma, route po, time 180 day, read-out: BPR
[15] = Effect on Cst7 gene expression in wild type mouse cortex at 1200 ppm administered as rodent chow starting from 1.5 months and measured after 7 months by RNA-Seq analysis (reference value: 0.102 to 0.891 RPKM); type: functional; conditions: route po, time 5.5 months, 4015 h
[16] = biological target: Serine/threonine-protein kinase D2 (Homo sapiens, UniProt Q9BZL6); test: Inhibition of PRKD2 (unknown origin)
Mus musculus [17] = test: Antialzheimer activity in 5XFAD mouse assessed as amyloidbeta38 level in detergent soluble thalamus fraction measured per microgram protein at 1200 ppm administered as rodent chow starting from 1.5 months and measured after 7 months by ELISA (reference value: 0 to 0.010 pg); type: functional; conditions: route po, time 5.5 months, 4015 h
How it was run: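 PLX5622 at 1200 ppm in chow given to 5xFAD mice from 1.5 months to 4 or 7 months of age; cortex and thalamus homogenized in TPER (detergent-soluble), pellets re-homogenized in 70% formic acid and spun 100,000 g, 1 h, 4 °C (insoluble); protein by Bradford/Lowry; Aβ species measured by Meso Scale electrochemiluminescence immunoassay, normalized to protein; n = 7–8 per group at 7 months.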

Mus musculus [18] = test: Antialzheimer activity in 5XFAD mouse assessed as iron reactivity by measuring hemosiderin intensity of prussian blue staining in thalamus at 1200 ppm administered as rodent chow starting from 1.5 months and measured after 7 months by confocal microscopic analysis (reference value: 0.39 to 3.131 a.u.); type: functional; conditions: route po, time 5.5 months, 4015 h
How it was run: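 Wild-type or 5xFAD mice fed PLX5622 (1200 ppm) in AIN-76A chow from 1.5 months of age, examined in 4- and 7-month-old cohorts. Brain sections stained with a Prussian blue kit per kit instructions to detect iron deposits (microbleeds).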

[19] = Effect on Ctsd gene expression in 5XFAD mouse hippocampus at 1200 ppm administered as rodent chow starting from 1.5 months and measured after 7 months by RNA-Seq analysis (reference value: 230.675 to 384.375 RPKM); type: functional; conditions: route po, time 5.5 months, 4015 h
[20] = Toxicity in wildtype mouse assessed as average speed at 1200 ppm administered as rodent chow for 10 to 24 weeks by Open field test (reference value: 0.044 to 0.09 meter/s); conditions: in vivo, po, time 10-24 weeks
[21] = biological target: Cyclin-dependent kinase 5/CDK5 activator 1 (Homo sapiens, UniProt Q00535); test: Inhibition of CDK5_p35 (unknown origin); type: protein-complex assay
[22] = biological target: Serine/threonine-protein kinase SIK2 (Homo sapiens, UniProt Q9H0K1); test: Inhibition of SNF1LK2 (unknown origin)
Mus musculus [23] = test: Prevention of Itgam gene upregulation in 5XFAD mouse hippocampus at 1200 ppm administered as rodent chow starting from 1.5 months and measured after 7 months by Nanostring analysis; type: functional, tissue-based; conditions: route po, time 5.5 months
[24] = Effect on ccl6 gene expression in wild type mouse thalamus at 1200 ppm administered as rodent chow starting from 1.5 months and measured after 7 months by RNA-Seq analysis (reference value: 0.647 to 1.238 RPKM); type: functional; conditions: route po, time 5.5 months, 4015 h
Mus musculus [25] = test: Effect on APP processing pathway in 5XFAD mouse assessed as PS1 protein signal intensity in cortex at 1200 ppm administered as rodent starting from 1.5 months and measured after 7 months (reference value: 64.603 to 143.235 %); type: functional; conditions: route po, time 5.5 months, 4015 h

Chain of Serine/threonine-protein kinase D2 (Q9BZL6 whole entry): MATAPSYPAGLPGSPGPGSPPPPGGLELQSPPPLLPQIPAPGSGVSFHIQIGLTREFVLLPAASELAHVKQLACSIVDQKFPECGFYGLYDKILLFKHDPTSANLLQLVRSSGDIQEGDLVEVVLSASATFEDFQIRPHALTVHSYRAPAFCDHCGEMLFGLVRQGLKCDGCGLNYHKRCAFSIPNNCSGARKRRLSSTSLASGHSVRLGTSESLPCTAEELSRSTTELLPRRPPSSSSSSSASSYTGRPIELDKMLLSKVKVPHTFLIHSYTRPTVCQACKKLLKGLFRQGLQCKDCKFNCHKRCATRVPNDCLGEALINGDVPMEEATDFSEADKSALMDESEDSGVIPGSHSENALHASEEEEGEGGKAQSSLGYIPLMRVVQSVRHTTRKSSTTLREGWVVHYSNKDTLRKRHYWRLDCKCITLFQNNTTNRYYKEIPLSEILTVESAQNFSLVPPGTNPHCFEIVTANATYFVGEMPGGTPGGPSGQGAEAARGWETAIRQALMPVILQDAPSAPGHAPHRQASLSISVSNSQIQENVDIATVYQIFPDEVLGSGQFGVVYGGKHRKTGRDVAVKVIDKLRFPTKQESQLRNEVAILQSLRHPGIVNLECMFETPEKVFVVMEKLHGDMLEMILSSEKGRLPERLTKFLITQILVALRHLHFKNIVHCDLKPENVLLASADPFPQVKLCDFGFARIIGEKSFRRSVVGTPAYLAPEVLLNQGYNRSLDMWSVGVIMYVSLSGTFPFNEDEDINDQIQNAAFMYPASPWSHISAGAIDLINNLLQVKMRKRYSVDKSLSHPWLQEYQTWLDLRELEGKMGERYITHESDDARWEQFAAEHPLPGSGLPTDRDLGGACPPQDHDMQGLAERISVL
Chain of Serine/threonine-protein kinase 4 (Q13043 whole entry): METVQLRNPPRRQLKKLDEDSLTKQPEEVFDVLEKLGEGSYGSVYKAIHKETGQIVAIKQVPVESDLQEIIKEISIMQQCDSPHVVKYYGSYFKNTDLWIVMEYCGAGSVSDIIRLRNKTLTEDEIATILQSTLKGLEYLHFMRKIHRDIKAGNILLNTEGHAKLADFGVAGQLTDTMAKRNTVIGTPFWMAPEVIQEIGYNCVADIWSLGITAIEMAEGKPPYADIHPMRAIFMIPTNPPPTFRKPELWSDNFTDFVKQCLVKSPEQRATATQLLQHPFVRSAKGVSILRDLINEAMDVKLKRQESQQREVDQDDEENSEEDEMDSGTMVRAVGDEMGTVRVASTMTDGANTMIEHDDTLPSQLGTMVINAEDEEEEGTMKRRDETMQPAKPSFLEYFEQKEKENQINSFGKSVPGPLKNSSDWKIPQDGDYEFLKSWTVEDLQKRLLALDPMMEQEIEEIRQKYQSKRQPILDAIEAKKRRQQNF
Chain of Misshapen-like kinase 1 (Q8N4C8 whole entry): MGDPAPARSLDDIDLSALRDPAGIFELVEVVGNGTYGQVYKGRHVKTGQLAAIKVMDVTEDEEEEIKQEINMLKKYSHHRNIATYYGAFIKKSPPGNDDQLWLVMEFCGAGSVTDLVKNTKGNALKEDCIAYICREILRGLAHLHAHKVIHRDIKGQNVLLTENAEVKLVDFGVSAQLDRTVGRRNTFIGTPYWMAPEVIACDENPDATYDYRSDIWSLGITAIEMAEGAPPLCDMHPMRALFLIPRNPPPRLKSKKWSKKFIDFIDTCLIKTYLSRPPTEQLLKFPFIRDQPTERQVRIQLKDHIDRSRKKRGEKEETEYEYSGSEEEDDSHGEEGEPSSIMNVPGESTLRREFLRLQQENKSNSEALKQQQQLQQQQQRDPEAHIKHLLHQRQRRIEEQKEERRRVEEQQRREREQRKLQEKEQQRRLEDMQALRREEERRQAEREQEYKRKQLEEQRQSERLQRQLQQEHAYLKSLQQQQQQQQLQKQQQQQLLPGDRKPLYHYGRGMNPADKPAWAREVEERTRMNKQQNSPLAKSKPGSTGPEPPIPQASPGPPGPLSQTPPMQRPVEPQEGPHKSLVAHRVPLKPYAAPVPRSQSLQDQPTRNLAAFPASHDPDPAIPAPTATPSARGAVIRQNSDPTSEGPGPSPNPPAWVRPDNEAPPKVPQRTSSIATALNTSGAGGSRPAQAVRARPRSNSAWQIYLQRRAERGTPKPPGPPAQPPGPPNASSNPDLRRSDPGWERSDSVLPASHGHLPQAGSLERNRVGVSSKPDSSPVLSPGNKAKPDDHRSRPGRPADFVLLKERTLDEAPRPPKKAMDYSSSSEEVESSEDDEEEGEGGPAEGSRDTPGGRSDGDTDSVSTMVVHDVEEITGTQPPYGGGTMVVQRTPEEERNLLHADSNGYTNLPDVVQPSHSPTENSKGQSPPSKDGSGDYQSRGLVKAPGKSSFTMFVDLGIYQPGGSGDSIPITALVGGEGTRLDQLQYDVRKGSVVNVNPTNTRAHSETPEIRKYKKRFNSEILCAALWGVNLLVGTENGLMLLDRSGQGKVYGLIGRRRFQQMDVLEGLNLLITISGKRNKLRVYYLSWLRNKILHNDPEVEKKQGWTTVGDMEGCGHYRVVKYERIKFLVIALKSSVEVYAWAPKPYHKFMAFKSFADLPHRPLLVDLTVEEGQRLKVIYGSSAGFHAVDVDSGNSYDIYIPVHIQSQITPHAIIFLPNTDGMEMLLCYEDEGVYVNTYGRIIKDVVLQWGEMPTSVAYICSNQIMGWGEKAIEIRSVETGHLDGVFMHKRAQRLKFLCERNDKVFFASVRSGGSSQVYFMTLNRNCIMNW
Chain of MAP kinase-activated protein kinase 2 (P49137 whole entry): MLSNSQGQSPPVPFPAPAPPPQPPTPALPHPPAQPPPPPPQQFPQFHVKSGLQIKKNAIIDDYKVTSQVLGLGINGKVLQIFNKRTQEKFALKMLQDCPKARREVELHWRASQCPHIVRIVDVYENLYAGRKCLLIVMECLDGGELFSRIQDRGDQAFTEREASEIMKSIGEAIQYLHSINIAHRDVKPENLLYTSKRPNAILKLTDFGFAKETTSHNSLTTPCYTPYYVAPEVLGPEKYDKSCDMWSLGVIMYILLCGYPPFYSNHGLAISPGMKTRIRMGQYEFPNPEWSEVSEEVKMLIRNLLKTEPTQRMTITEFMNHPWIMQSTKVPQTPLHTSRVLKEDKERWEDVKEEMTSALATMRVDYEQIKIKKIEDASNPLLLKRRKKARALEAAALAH
Chain of SRSF protein kinase 2 (P78362 whole entry): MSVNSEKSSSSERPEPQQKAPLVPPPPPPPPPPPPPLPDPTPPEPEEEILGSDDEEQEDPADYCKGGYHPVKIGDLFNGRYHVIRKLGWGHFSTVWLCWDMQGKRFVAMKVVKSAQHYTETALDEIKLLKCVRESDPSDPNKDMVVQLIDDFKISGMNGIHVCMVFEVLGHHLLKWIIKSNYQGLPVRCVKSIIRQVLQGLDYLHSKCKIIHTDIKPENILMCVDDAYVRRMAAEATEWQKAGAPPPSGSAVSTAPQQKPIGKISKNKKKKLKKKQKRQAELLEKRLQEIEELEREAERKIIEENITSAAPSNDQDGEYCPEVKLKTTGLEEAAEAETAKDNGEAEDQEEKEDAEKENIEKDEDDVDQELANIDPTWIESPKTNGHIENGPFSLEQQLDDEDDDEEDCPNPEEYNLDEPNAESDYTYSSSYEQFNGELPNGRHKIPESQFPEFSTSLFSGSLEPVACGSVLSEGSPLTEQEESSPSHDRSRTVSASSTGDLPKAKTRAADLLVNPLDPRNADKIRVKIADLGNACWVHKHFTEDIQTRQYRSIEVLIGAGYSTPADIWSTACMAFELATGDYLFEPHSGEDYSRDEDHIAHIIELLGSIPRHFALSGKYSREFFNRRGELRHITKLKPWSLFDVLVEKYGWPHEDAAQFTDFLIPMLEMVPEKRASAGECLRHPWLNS
Chain of Serine/threonine-protein kinase SIK2 (Q9H0K1 whole entry): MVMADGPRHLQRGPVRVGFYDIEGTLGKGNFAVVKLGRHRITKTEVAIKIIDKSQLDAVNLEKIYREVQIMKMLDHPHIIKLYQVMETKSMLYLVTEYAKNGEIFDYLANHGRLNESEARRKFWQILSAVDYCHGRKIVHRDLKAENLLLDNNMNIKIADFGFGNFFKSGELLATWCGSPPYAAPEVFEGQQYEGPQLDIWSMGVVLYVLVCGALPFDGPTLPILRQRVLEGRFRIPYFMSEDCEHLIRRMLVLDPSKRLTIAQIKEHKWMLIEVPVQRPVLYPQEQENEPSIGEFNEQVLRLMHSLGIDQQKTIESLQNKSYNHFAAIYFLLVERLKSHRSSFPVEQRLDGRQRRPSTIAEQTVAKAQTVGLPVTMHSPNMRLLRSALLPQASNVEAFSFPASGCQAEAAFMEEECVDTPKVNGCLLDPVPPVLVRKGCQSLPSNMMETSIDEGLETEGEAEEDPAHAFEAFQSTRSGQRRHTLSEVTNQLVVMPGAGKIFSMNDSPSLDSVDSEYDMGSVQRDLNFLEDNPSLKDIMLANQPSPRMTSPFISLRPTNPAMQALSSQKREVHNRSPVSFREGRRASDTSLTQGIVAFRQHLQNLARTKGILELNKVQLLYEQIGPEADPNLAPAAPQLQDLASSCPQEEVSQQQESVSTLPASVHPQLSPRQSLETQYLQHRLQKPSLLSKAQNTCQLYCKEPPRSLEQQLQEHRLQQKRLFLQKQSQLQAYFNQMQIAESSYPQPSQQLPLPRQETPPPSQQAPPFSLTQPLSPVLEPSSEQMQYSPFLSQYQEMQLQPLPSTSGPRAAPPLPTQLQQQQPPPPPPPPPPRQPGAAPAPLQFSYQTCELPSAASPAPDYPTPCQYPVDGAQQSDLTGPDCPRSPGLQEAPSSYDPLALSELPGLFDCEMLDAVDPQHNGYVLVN

COc1ncc(F)cc1CNc1ccc(Cc2c[nH]c3ncc(C)cc23)c(F)n1 [PLX-5622]
Activity (Mus musculus [1]): 307
Time (Mus musculus [2]): 30.9 s
Activity [3]: 0.984 RPKM
IC50 (Misshapen-like kinase 1): > 1 µM
Activity [4]: 69.868%
Activity (Mus musculus [5]): 70.238%
Activity [6]: 0 RPKM
Activity (Mus musculus [7]): Active
IC50 (SRSF protein kinase 2): > 1 µM
IC50 [8]: > 1 µM
IC50 [9]: > 1 µM
Activity (Mus musculus [10]): Active
IC50 (Angiopoietin-1 receptor): > 1 µM
Activity [11]: 79.458%
Activity (Mus musculus [12]): 2
bioavailability [13]: 89%
Kp at 4320 h [14]: 0.26
Activity [15]: 0 RPKM
IC50 [16]: > 1 µM
Activity (Mus musculus [17]): 0 pg
Flu intensity (Mus musculus [18]): 0.1 a.u.
Activity [19]: 132.829 RPKM
Activity [20]: 0.03 meter/s
IC50 [21]: > 1 µM
IC50 [22]: > 1 µM
Activity (Mus musculus [23]): Active
Activity [24]: 0 RPKM
Activity (Mus musculus [25]): 56.036%
